# hK5 inh: human KLK5 protease inhibitors, primary screen, biochemical, 1536-well | 210,000 tested, 0.59% active | recombinant hK5, fluorogenic AMC substrate cleavage | inhibition, % at 5 µM | AID 873, 2007 | Kallikrein-5 (Homo sapiens), Q9Y337;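 active = inhibition of 40% or more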;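 also: 0% = enzyme controls without compound and 100% = no-enzyme blanks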
# Target sequence (Q9Y337 67-293 limits assumed): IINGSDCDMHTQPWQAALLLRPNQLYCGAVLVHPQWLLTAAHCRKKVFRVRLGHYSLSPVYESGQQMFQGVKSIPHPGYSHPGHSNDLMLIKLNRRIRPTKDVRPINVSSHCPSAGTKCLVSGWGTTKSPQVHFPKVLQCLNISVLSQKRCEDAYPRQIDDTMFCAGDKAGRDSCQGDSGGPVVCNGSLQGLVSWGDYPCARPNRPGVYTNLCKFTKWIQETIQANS
# FXIIa inh 1536: human FXIIa protease inhibitors, primary screen, biochemical, 1536-well. Coagulation factor XII (Homo sapiens), P00748. purified FXIIa, Boc-QGR-AMC fluorogenic substrate, 2 h. inhibition, % at 5 µM. 220,000 tested, 0.3% active; in the data active = inhibition above about 40%;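 also: 0% = enzyme with no compound and 100% = blank without enzyme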
# Thrombin inh: human alpha-thrombin inhibitors, primary screen, counter-screen for coagulation protease inhibitor project, biochemical, 1536-well, fluorogenic AMC substrate; Boc-VPR-AMC fluorogenic substrate cleavage; inhibition, % at 5 µM; 220,000 tested, 0.26% active;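 active = inhibition at or above 40%; inactive = inhibition below 40%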;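 also: 0% = enzyme with no compound and 100% = wells without enzyme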
#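 System – human alpha-thrombin · Medium – pH 7.5 Tris (50 mM) with NaCl 150 mM, Tween 20 0.05% · Compound – single-point dosing at 5 µM, 0.2% DMSO · Incubation – enzyme reaction carried out at room temperature · Technique – fluorescence of released AMC, ex 355 nm, em 460 nm · Read-out basis – % inhibition of thrombin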
# FXIa inh 1536: human FXIa protease inhibitors, primary screen, biochemical, 1536-well. inhibition, % at 5 µM. purified FXIa, Boc-Glu-Ala-Arg-AMC fluorogenic substrate. 220,000 tested, 0.14% active. Coagulation factor XI (Homo sapiens), P03951;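 active = inhibition of at least 40%; inactive = inhibition below 40%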;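 also: fluorescence of freed AMC excited at 355 nm; 0% = enzyme without compound and 100% = no enzyme blank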
# Wee1 degr inh: Wee1 degradation inhibitors, primary screen, cell-based, HeLa, Wee1K328M-luciferase, luminescence; HeLa Luc-Wee1K328M stability; 100% = proteasome inhibitor MG132 effect; reporter increase, % at 5 µM; 220,000 tested, 1.2% active;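 active = activation above the mean of all tested compounds plus 3 SD, set per screening run, cut at about 8.8% in these data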;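 also: cells exposed to compound for 20 h before luminescence read; 0% = DMSO alone and 100% = MG132 at 30 µM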
# Starred values were filed as active, the others as inactive; · = no result given. Compounds with a hit are over-represented: about 2.2% of the library has one in this group of screens.
SMILES,hK5 inh,FXIIa inh 1536,Thrombin inh,FXIa inh 1536,Wee1 degr inh
O=S(=O)([N-]c1nc2ccccc2nc1-n1cc[n+](Cc2ccccc2)c1)c1ccc(Br)cc1,1.6,5.0,-1.7,1.2,-1.1
COc1ccc(/C=C(\C#N)c2n[nH]c(Cn3cncn3)n2)cc1,21.4,48.0*,4.5,12.3,-1.6
N=c1oc2ccccc2cc1-c1nc(-c2ccc(Cl)cc2)cs1,47.1*,6.8,18.1,13.7,-1.2
CC(O)/C=C/C1OC(=O)CC1Nc1ccc(C=O)cc1 (stereo not given),3.4,12.8,0.3,4.0,10.6*
Cc1cc(-c2ccccc2)c(C#N)c(SCC(N)=O)n1,-1.4,23.3,-4.2,4.1,9.7*
CC(C)Sc1nc(SCC(=O)O)c2c3c(sc2n1)COC(C)(C)C3,-3.0,7.2,-4.1,0.6,6.2
Cc1cc(C)cc(N(CC(=O)NC2CCCC2)C(=O)C2(C)CC(=O)N=C3C=CC=CN32)c1 (stereo not given),-1.1,1.9,2.1,-4.2,10.6*
CN=C1SC(CC(=O)Nc2c(C)cccc2C)C(=O)N1/N=C/c1cccs1 (stereo not given),-17.7,-0.3,-6.4,3.7,1.2
Cc1ccc(C(=O)NCCN2CCNC2=O)cc1,43.9*,47.0*,19.0,23.8,4.8
COC(=O)CC1C(=O)NCCN1C(=S)Nc1cccc(C)c1 (stereo not given),-20.8,44.9*,-3.4,34.5,-1.5
CN(C)S(=O)(=O)N1CCN(c2cccc(Cl)c2)CC1,83.3*,15.2,25.4,-7.8,-3.2
CCCCC(=O)Nc1sc2c(c1-c1nc3ccccc3s1)CCN(C(C)=O)C2,-2.0,20.0,6.2,-0.8,-1.9
CCCCNC(=O)Nc1nc2ccccc2s1,-3.3,2.4,-12.2,-4.2,7.2
Fc1ccccc1Oc1nc(-c2ccncc2)nc2ccccc12,-3.0,4.0,0.6,-2.2,8.9*
COCC(=O)Nc1cc(Cl)c(OC)cc1OC,-9.6,6.6,0.9,3.0,-3.0
CCOC(=O)C(=CNc1ccc(Oc2cccnc2)nc1)C(=O)OCC,4.3,5.9,-0.8,7.5,9.9*
COc1cc([N+](=O)[O-])cc2sc(NC(C)=O)nc12,23.4,26.7,39.4,59.7*,8.6
COc1cc(/C=c2\s/c(=C\C(=O)C(C)(C)C)[nH]c2=O)cc(OC)c1OC,46.8*,29.0,33.7,35.2,3.0
O=C1c2ccccc2C(=O)N1/N=C/c1ccc(O)c(O)c1,-20.2,4.3,-5.9,2.6,-0.2
CCCc1nc2ccccc2c(C(=O)OCC(=O)N2CCc3ccccc32)c1CC,58.5*,36.5,12.1,20.1,-1.0
C[C@H](NC(=O)OC(C)(C)C)C(=O)N/N=C/C1=Cc2ccccc2OC1,2.8,4.3,-4.8,7.7,9.7*
COC(=O)c1c(C)cc(C)n2c1nc1ccccc12,-9.2,9.6,-4.0,-3.4,9.8*
O=C(c1ccc([N+](=O)[O-])cc1)n1nc(-c2ccccc2)nc1NCc1ccccc1,13.4,10.7,87.2*,2.8,3.3
O=[N+]([O-])c1ccc(N2CCCCC2)cc1,40.3*,31.5,24.6,30.3,-3.2
CCOc1ccc(/C=C2\C(=O)c3ccccc3OC2c2ccccc2)cc1 (stereo not given),-2.9,7.6,3.8,1.4,4.3
SMILES,hK5 inh,FXIIa inh 1536,Thrombin inh,FXIa inh 1536,Wee1 degr inh
COCCCN(C(=S)Nc1c(C)cc(C)cc1C)C(C)c1ccccn1 (stereo not given),-1.9,11.3,-5.0,-4.0,-3.5
Cc1ccc(OC(F)F)c(NC(=O)Nc2cccc(C(F)(F)F)c2)c1,56.4*,19.7,18.6,7.8,-0.6
CC(=O)c1cc2c(cc1NC(=O)CSc1nc3ccccc3[nH]1)OCO2,-12.9,8.4,-9.7,2.9,9.8*
CN(C)S(=O)(=O)N1CCN(c2ccccc2)CC1,-0.1,12.8,1.6,2.9,5.6
CN(CC(=O)Nc1ccc(F)cc1[N+](=O)[O-])Cc1ccccc1,-3.3,2.3,2.0,-2.9,-2.4
CCOC(=O)CNC(=O)CSc1nnc(-c2ccc(OC)cc2)n1CC,-6.0,5.8,-7.7,-1.7,5.6
CCc1ccc(-c2cc(C(=O)NN3CCOCC3)c3ccccc3n2)cc1,-11.3,8.7,-9.9,-8.1,27.6*

# Screening data from PubChem BioAssay.
